This note sets out measurements from paper PMC8733272 (iScience, 2021).

Broadly, the EC50 is the concentration at which the effect is half-maximal. Read a low EC50 as a more potent agent.

Numbering of substitutions follows the chain as printed.

The target of data set [1] is T1, N-terminally tagged W403A-Parkin (Homo sapiens, UniProt O60260, W403A).
T1 sequence (O60260 1-465 W403A): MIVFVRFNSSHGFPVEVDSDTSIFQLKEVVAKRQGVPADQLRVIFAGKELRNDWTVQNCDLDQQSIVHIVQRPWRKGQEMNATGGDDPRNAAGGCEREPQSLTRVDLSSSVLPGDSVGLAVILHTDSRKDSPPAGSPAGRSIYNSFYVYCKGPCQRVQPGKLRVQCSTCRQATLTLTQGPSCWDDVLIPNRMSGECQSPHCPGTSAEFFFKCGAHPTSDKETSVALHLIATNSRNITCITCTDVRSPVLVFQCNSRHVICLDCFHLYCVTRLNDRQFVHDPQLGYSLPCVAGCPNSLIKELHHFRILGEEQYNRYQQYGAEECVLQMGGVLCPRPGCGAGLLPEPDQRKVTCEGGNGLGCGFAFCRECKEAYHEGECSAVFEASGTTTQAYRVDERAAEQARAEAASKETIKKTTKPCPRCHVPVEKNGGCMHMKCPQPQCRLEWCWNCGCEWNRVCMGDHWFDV
Description: In vitro ubiquitin vinyl sulfone. In kind it is biochemical. Particulars: 3 μM pUb, 1 h. The gist of the method:
(§1)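 Tagged Parkin (WT or W403A), 2 μM, incubated with 10 μM Ub-VS and 3 μM pUb. Test compound at 0, 0.09, 0.27, 0.8, 2.5, 7.4, 22.2, 66.7 and 200 μM. Buffer: 50 mM HEPES, 150 mM NaCl, 1 mM TCEP, pH 8.0. Final DMSO 2% (v/v).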

Data set [2] addresses T2, N-terminally tagged WT-Parkin (Homo sapiens, UniProt O60260).
T2 sequence (O60260 1-465): T1 sequence (O60260 1-465 W403A) with A403W
As to the kind of experiment: In vitro ubiquitin vinyl sulfone. In kind it is biochemical. As to conditions: 3 μM pUb, 2 h, no E1, E2 or ATP. The essentials: as §1

For data set [3], the target named is T3, WT-Parkin (substrate His-Miro1 186-591) (Homo sapiens, UniProt O60260).
T3 sequence (O60260 1-465): T1 sequence (O60260 1-465 W403A) with A403W
As to the kind of experiment: Miro1 ubiquitination assay by Western blot. Particulars: His-Miro1 (186-591) substrate. Format: biochemical. The gist of the method:
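Run as the TR-FRET reaction with untagged WT-Parkin. Test compound was pre-incubated 30 min with E1, E2, Parkin and His-Miro1 186-591 (250 nM final); the 2X mix held 40 nM E1, 800 nM E2 and 100 nM Parkin. After 20 min the reaction was stopped in SDS sample buffer, then run on 4–12% bis-tris SDS-PAGE, PVDF transfer and IR-dye secondary imaging.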
A general note: A western blot detects proteins with antibodies after separation by electrophoresis.

For data set [4], the target named is T4, WT-Parkin (Homo sapiens, UniProt O60260).
T4 sequence (O60260 1-465): T1 sequence (O60260 1-465 W403A) with A403W
Description: Parkin autoubiquitination by Western blot. In kind it is biochemical. Particulars: 5 min reaction at 37°C. The gist of the method:
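Untagged WT-Parkin was pre-incubated 30 min at 37°C with E1, E2 and test compound; the 2X mix held 40 nM E1, 800 nM E2 and 100 nM Parkin. Then 2X substrate mix was added (760 nM fluorescein-Ub, 50 μM ubiquitin, 10 μM pUb, 2 mM ATP) in HEPES pH 7.4 buffer with 1% DMSO, in 40 μL. Stopped after 5 min with SDS sample buffer; polyubiquitin smears were read by Western blot.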

Data set [5] has as its target T4, WT-Parkin. As to the kind of experiment: Parkin catalytic poly-auto-Ub TR-FRET assay. Format: biochemical. Particulars: for activity in TR-FRET autoubiquitination assay: WT-Parkin with pUb. A general note: TR-FRET usually uses a lanthanide donor and a delayed reading to cut background.
For data set [6], the system named is SH-SY5Y cells expressing the MitoQC construct. Description: MitoQC mitophagy assay. Particulars: 1 h pre-incubation, Antimycin + Oligomycin. In kind it is cell-based. The gist of the method:
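SH-SY5Y cells carrying MitoQC were seeded at 1.6×10^4 cells/well on attachment factor and recovered 72 h. Cells were pre-treated 1 h with test compound, then given 5 μM Antimycin + 10 μM Oligomycin or DMSO for 8 h unless stated otherwise. Fixed in 2% PFA on ice 30 min, DAPI-stained, and imaged at 64x (25 fields, 4 replicate wells). mCherry puncta (mitolysosomes) were counted.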

Data set [7] addresses Human MDR1 efflux transporter (MDCK-MDR1 cells) (Homo sapiens, UniProt P08183). As to the kind of experiment: MDCK-MDR1 bidirectional permeability / efflux. In kind it is in vitro ADME. Particulars: average of inward and outward permeability. The gist of the method: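 MDCK-MDR1 cells were seeded at 0.28×10^6 cells/mL on the apical side of transwell inserts and grown 7 days, with two media changes. Monolayers were rinsed in HBSS/1% HEPES pH 7.4. 1 μM test compound was added to the donor side (A>B and B>A); receivers held buffer with 1% BSA. Plates were shaken 2 h at 37°C. Donor was sampled at 0 and 120 min, receiver at 2 h, and quenched with acetonitrile plus internal standard for LC-MS/MS. Post-assay TEER had to exceed 430 ohm∗cm2. Papp = (dQ/dt)(1/C0)(1/A); ER = Papp B>A / Papp A>B.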

The target in data set [8] is N-terminally tagged W403A-Parkin (UniProt O60260).

Human MDR1 efflux transporter (MDCK-MDR1 cells), sequence (P08183 whole entry): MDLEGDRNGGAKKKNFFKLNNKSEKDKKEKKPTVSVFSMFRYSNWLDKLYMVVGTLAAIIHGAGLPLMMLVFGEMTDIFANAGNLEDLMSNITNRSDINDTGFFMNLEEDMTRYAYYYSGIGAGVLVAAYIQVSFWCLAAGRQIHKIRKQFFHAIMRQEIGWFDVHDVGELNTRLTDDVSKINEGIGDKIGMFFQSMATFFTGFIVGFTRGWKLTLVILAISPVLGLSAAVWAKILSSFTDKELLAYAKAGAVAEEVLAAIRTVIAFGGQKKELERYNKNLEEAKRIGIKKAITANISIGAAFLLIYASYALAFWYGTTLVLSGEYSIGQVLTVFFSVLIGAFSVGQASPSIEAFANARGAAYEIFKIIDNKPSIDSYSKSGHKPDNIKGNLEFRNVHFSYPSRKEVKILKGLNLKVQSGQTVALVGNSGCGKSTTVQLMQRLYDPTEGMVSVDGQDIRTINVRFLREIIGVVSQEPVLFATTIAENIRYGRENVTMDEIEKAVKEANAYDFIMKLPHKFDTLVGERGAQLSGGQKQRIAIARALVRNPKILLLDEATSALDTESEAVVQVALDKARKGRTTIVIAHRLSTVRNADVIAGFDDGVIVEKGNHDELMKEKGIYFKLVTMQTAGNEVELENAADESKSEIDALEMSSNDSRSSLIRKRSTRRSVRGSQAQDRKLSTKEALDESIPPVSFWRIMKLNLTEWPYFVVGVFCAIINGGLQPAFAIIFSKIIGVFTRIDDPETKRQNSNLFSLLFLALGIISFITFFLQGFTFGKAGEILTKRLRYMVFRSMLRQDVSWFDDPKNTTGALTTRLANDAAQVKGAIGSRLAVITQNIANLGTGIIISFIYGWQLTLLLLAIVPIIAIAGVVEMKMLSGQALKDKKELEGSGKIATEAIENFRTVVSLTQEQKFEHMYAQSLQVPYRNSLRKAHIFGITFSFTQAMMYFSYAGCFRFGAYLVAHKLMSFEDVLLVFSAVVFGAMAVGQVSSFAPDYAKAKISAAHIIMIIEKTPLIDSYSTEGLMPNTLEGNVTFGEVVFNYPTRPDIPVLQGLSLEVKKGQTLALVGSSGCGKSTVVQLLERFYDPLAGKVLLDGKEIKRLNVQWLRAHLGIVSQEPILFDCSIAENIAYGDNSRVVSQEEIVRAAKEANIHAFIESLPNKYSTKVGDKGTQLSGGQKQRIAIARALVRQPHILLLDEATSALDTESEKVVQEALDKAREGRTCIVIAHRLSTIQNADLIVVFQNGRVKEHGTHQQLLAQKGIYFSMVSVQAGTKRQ

As for `CO[C@@H](C(=O)N1Cc2c(-c3ccc(C(=O)N4CCCc5ccccc54)cc3)cnn2C[C@H]1C(C)C)c1cnn(C)c1` (single isomer, unassigned) [BIO-2007818], the “Ub-VS charging of W403A-Parkin” value in data set [1] is “to a lesser extent”. Moreover, in data set [2], the “Ub-VS charging of WT-Parkin” value was “to a lesser extent”. Further, the “Miro1 ubiquitination by Western blot” value in data set [3] was “reduced ability”. For the same molecule, the “Parkin autoubiquitination by Western blot” value at WT-Parkin [4] is “reduced ability to induce Parkin autoubiquitination”.

At WT-Parkin [5] (EC50 (μM), WT-Parkin, 5 μM pUb, averaged technical replicates n = 2), `CO[C@H](C(=O)N1Cc2c(-c3ccc(C(=O)N4CCCc5ccccc54)cn3)cnn2C[C@H]1C(C)C)c1cnn(C)c1` (single isomer, unassigned) [BIO-2007967] displayed a concentration giving a half-maximal response (EC50) of less than 0.2 µM. As for `CO[C@H](C(=O)N1Cc2c(-c3ccc(C(=O)N4CCCc5ccccc54)cc3)cnn2C[C@H]1C(C)C)c1ccccc1` (single isomer, unassigned) [BIO-2008550], the “effect on mitophagy, MitoQC” value in data set [6] is “no enhanced MitoQC activity”. For the molecule `CC(C)[C@H]1Cn2ncc(-c3ccc(C(=O)N4CCCc5ccccc54)cc3)c2CN1C(=O)Cc1ccccc1` [BIO-1966560, (S)-1-(6-isopropyl-3-(4-(1,2,3,4-tetrahydroquinoline-1-carbonyl)phenyl)-6,7-dihydropyrazolo[1,5-a]pyrazin-5(4H)-yl)-2-phenylethan-1-one], the “activity in TR-FRET autoubiquitination assay” value (“activity” below) on WT-Parkin [5] is “inactive”. For the molecule `CC(C)[C@@H]1Cn2ncc(-c3ccc(C(=O)N4CCCc5ccccc54)cc3)c2CN1C(=O)Cc1ccccc1` [BIO-1966561, (R)-1-(6-isopropyl-3-(4-(1,2,3,4-tetrahydroquinoline-1-carbonyl)phenyl)-6,7-dihydropyrazolo[1,5-a]pyrazin-5(4H)-yl)-2-phenylethan-1-one], the “potency improvement (fold) over parent analog” value at WT-Parkin [5] (from TR-FRET EC50) is 5 fold. In the case of `C[C@H](C(=O)N1Cc2c(-c3ccc(C(=O)N4CCCc5ccccc54)cc3)cnn2C[C@H]1C)c1ccccc1` [BIO-1967173, (S)-1-((R)-6-methyl-3-(4-(1,2,3,4-tetrahydroquinoline-1-carbonyl)phenyl)-6,7-dihydropyrazolo[1,5-a]pyrazin-5(4H)-yl)-2-phenylpropan-1-one], in data set [6], the “effect on mitophagy, MitoQC” value was “no enhanced MitoQC activity”.

With `C[C@@H]1Cn2ncc(-c3ccc(C(=O)N4CCCc5ccccc54)cc3)c2CN1C(=O)[C@H](C)c1ccccc1` [BIO-1967174, (R)-1-((R)-6-methyl-3-(4-(1,2,3,4-tetrahydroquinoline-1-carbonyl)phenyl)-6,7-dihydropyrazolo[1,5-a]pyrazin-5(4H)-yl)-2-phenylpropan-1-one], the “activity” value at WT-Parkin [5] was “weakly active”. Moreover, the “Miro1 ubiquitination by Western blot” value in data set [3] was “enhance the rate of monoubiquitination of Miro1 substrate to a level comparable to that of W403A-Parkin”. As to `C[C@H](C(=O)N1Cc2c(-c3ccc(C(=O)N4CCCc5ccccc54)cc3)cnn2C[C@@H]1C)c1ccccc1` [BIO-1968010, (S)-1-((S)-6-methyl-3-(4-(1,2,3,4-tetrahydroquinoline-1-carbonyl)phenyl)-6,7-dihydropyrazolo[1,5-a]pyrazin-5(4H)-yl)-2-phenylpropan-1-one], the “activity” value at WT-Parkin [5] was “inactive”.

As to `C[C@@H](C(=O)N1Cc2c(-c3ccc(C(=O)N4CCCc5ccccc54)cc3)cnn2C[C@@H]1C)c1ccccc1` [BIO-1968011, (R)-1-((S)-6-methyl-3-(4-(1,2,3,4-tetrahydroquinoline-1-carbonyl)phenyl)-6,7-dihydropyrazolo[1,5-a]pyrazin-5(4H)-yl)-2-phenylpropan-1-one], the “activity” value on WT-Parkin [5] is “inactive”. As for `Cc1n[nH]c(CC(=O)N2Cc3c(-c4ccc(C(=O)N5CCCc6ccccc65)cc4)cnn3C[C@H]2C)n1` [BIO-1984542, (R)-2-(3-methyl-1H-1,2,4-triazol-5-yl)-1-(6-methyl-3-(4-(1,2,3,4-tetrahydroquinoline-1-carbonyl)phenyl)-6,7-dihydropyrazolo[1,5-a]pyrazin-5(4H)-yl)ethan-1-one], the “activity” value at WT-Parkin [5] is “inactive”. For the same molecule, the “Ub-VS charging of WT-Parkin” value in data set [2] was “no significant activity”. Besides, the “MDR1-MDCK avg (average of Papp AB/BA)” value in data set [7] was 4.4 ×10⁻⁶ cm/s. The “Miro1 ubiquitination by Western blot” value in data set [3] was “inactive”. Further, the “Parkin autoubiquitination by Western blot” value at WT-Parkin [4] is “inactive”. On to “Phospho-ubiquitin (pUb): Human Recombinant pSer65-Ubiquitin (from UniProt P0CG48 1-76) (natural protein)”, for which, in data set [8], the EC50 of pUb for Ub-VS charging of W403A-Parkin (gel shift), without BIO-2007817 came to 5.4 μM.
